Assay results taken from PMC4441290 (International Journal of Oncology, 2015).
Marks after values point to notes of the source that are not given here.

Legend:
human V2r = details: cited from earlier work; for Ki: human V2r ref 5
VWF = details: after i.v. injection ref 4; cited from earlier work
MDA-MB-231 xenografts = assay: MDA-MB-231 xenograft tumour progression; assay type: in vivo, BALB/c athymic mice; details: 0.3 μg/kg i.v. thrice weekly
Procedure, shortened: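 Athymic BALB/c nude females were injected s.c. with 5×10^6 MDA-MB-231 cells in 300 μl of DMEM:Matrigel (1:1). From day 14, at tumours of ~50 mm3, mice received 0.3 μg/kg i.v. thrice weekly against a saline vehicle. Caliper volumes were calculated as 0.52 × width² × length. Growth rate is the slope of the linear regression of volume over time, mean ± SD.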

[1] = tested on: F3II mouse mammary carcinoma cells; assay: Cell proliferation assay; assay type: cell-based; details: 72 h, concentration-dependent
Procedure, shortened: (§1)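 Cells seeded at 2.5×10^3 per 200 μl in complete DMEM (10% FBS, 2 mM glutamine), attached overnight. They were then exposed to peptide (100–1,500 nM) or vehicle for 72 h at 37°C, 5% CO2. MTT was added for 4 h, the product dissolved in DMSO, and absorbance read at 570 nm. Untreated control OD was set as 100% viability. Results came from at least three independent experiments, mean ± SEM.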

[2] = tested on: MCF-7 human breast carcinoma cells; assay: Cell proliferation assay; assay type: cell-based; details: 72-h exposure, 100–1,500 nM
Procedure, shortened: as §1

Acute toxicology study = assay type: in vivo, Wistar rats; details: for ALT / AST / Creatinine / Direct bilirubin / Fibrinogen / GGT / Glucose / Hematocrit / RBC / Total protein / WBC / Weight: 72 h, mean ± SD
[3] = tested on: F3II cells injected into the tail vein; assay: Experimental lung metastases assay; assay type: in vivo, BALB/c mice; details: 0.3 μg/kg i.v., two doses (time zero and 24 h), day 21
Procedure, shortened: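 Female 8-week-old SPF BALB/c mice received 2×10^5 F3II cells in DMEM via the tail vein. Peptide at 0.3 μg/kg was given i.v. twice: at time zero and 24 h after cell injection. On day 21, lungs were excised, weighed, fixed in Bouin's solution and photographed, and lung nodules were counted.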

[4] = tested on: HMVEC-L human microvascular endothelial cells; assay: Endothelial cell morphogenesis; assay type: cell-based; details: 100 nM, 24 h
F3II mammary tumours = assay: F3II subcutaneous tumour progression and spontaneous lung metastases; assay type: in vivo, BALB/c mice
Procedure, shortened: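 Syngeneic female BALB/c mice were injected s.c. with 2×10^5 F3II cells. Dosing started 7 days later, at tumours of ~50 mm3, with 0.3 μg/kg i.v. thrice weekly against a saline vehicle. Caliper volumes were calculated as 0.52 × width² × length. Mice were necropsied on day 50, and Bouin-fixed lungs were scored for macroscopic nodules under a dissecting microscope. Data are mean ± SD.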

MDA-MB-231 cells = assay: Clonogenic; assay type: cell-based, human; details: read-out: IC50 colony formation; MDA-MB-231, 7 days
Procedure, shortened: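 MDA-MB-231 cells were grown in complete medium containing peptide (100–1,500 nM), with medium plus peptide renewed after 72 h. Colonies of >50 cells were counted 7 days after seeding. IC50 was derived by linear regression of the concentration–inhibition plot. Data are from at least three independent experiments, mean ± SEM.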

[5] = tested on: MDA-MB-231 human breast carcinoma cells; assay: Cell proliferation assay; assay type: cell-based; details: MDA-MB-231, tolvaptan 1,500 nM plus [V^4Q^5]dDAVP 1,500 nM
Procedure, shortened: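 MDA-MB-231 cells were seeded at 2.5×10^3 per 200 μl in complete DMEM and attached overnight. They were then given 1,500 nM test peptide alone or with the competitive V2r antagonist tolvaptan (1,500 nM) for 72 h. MTT was added for 4 h, DMSO used to solubilise, and absorbance read at 570 nm. Untreated control was set as 100%. There were at least three independent experiments, mean ± SEM.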

4-valine-dDAVP
affinity for the human V2r relative to dDAVP (human V2r; higher affinity than dDAVP ref 5): 10 fold | Ki (human V2r): 2.2 nM

NC(=O)CC[C@@H]1NC(=O)[C@H](Cc2ccccc2)NC(=O)[C@H](Cc2ccc(O)cc2)NC(=O)CCSSC[C@@H](C(=O)N2CCC[C@H]2C(=O)N[C@H](CCCN=C(N)N)C(=O)NCC(N)=O)NC(=O)[C@H](CC(N)=O)NC1=O [dDAVP, 1-deamino-8-D-arginine vasopressin]
time of peak levels of VWF release (VWF): 60 to 90 min | reduction in the number of blood vessels (intratumoural vascular density) (MDA-MB-231 xenografts): 30% | tumour growth rate (MDA-MB-231 xenografts; mean ± SD, control 7.44±0.66): 5.72±0.72 mm^3/day | Ki (human V2r): 23.3 nM | cytostatic effect on F3II cells [1]: mild cytostatic effect | effect on proliferation in MCF-7 cell cultures [2]: mild reduction of proliferation | ALT (Acute toxicology study; 1 μg/kg single i.v.): 22.8±3.4 IU/l | AST (Acute toxicology study; 1 μg/kg single i.v.): 36.6±11.6 IU/l | Creatinine (Acute toxicology study; 1 μg/kg single i.v.): 0.70 ± 0.16 mg/mL | Direct bilirubin (Acute toxicology study; 1 μg/kg single i.v.): 0.13 ± 0.04 mg/dL | Fibrinogen (Acute toxicology study; 1 μg/kg single i.v.): 221.0 ± 67.8 mg/dL | GGT (Acute toxicology study; 1 μg/kg single i.v.): 2.8±0.8 IU/l | Glucose (Acute toxicology study; 1 μg/kg single i.v.): 207.0±25.7 ^d mg/dl | Hematocrit (Acute toxicology study; 1 μg/kg single i.v.): 40.4±2.3% | RBC (Acute toxicology study; 1 μg/kg single i.v.): 5.2±0.3 10^6/ml | Total protein (Acute toxicology study; 1 μg/kg single i.v.): 6.6 ± 0.8 g/dL | WBC (Acute toxicology study; 1 μg/kg single i.v.): 4.8±0.3 10^3/ml | Weight (Acute toxicology study; 1 μg/kg single i.v.): 234.2 ± 8.1 g | ALT (Acute toxicology study; 10 μg/kg single i.v.): 22.6±3.4 IU/l | AST (Acute toxicology study; 10 μg/kg single i.v.): 30.0±5.6 IU/l | Creatinine (Acute toxicology study; 10 μg/kg single i.v.): 0.65 ± 0.08 mg/mL | Direct bilirubin (Acute toxicology study; 10 μg/kg single i.v.): 0.14±0.02 ^d mg/dl | Fibrinogen (Acute toxicology study; 10 μg/kg single i.v.): 226.7 ± 48.4 mg/dL | GGT (Acute toxicology study; 10 μg/kg single i.v.): 2.6±0.9 IU/l | Glucose (Acute toxicology study; 10 μg/kg single i.v.): 218.8±20.0 ^d mg/dl | Hematocrit (Acute toxicology study; 10 μg/kg single i.v.): 40.5±2.7% | RBC (Acute toxicology study; 10 μg/kg single i.v.): 5.5±0.3 10^6/ml | Total protein (Acute toxicology study; 10 μg/kg single i.v.): 6.9 ± 0.5 g/dL | WBC (Acute toxicology study; 10 μg/kg single i.v.): 4.4±0.5 10^3/ml | Weight (Acute toxicology study; 10 μg/kg single i.v.): 240.3 ± 9.4 g | ALT (Acute toxicology study; 100 μg/kg single i.v.): 21.3±2.1 IU/l | AST (Acute toxicology study; 100 μg/kg single i.v.): 47.5±17.8 IU/l | Creatinine (Acute toxicology study; 100 μg/kg single i.v.): 0.70 ± 0.09 mg/mL | Direct bilirubin (Acute toxicology study; 100 μg/kg single i.v.): 0.17±0.03 ^d mg/dl | Fibrinogen (Acute toxicology study; 100 μg/kg single i.v.): 243.0 ± 63.1 mg/dL | GGT (Acute toxicology study; 100 μg/kg single i.v.): 3.0±1.2 IU/l | Glucose (Acute toxicology study; 100 μg/kg single i.v.): 230.7±12.1 ^d mg/dl | Hematocrit (Acute toxicology study; 100 μg/kg single i.v.): 41.8±3.4% | RBC (Acute toxicology study; 100 μg/kg single i.v.): 5.7±0.3 10^6/ml | Total protein (Acute toxicology study; 100 μg/kg single i.v.): 7.0 ± 0.5 g/dL | WBC (Acute toxicology study; 100 μg/kg single i.v.): 4.1±0.7 10^3/ml | Weight (Acute toxicology study; 100 μg/kg single i.v.): 241.8 ± 16.8 g | safety profile (Acute toxicology study; reference standard, single i.v. 1, 10 or 100 μg/kg): consistent with previous observations | reduction of the number of lung nodules [3]: 32% | capillary-like tube formation [4]: did not displayed any significant effects | spontaneous lung metastases (F3II mammary tumours; 0.3 μg/kg i.v. thrice weekly for 6 weeks, day 50): not significant | final tumour volume (F3II mammary tumours; 0.3 μg/kg i.v. thrice weekly, mean ± SD, P>0.05, control 1822.3±1185): 1574.8±466.1 mm^3 | IC50 (MDA-MB-231 cells): 1440 nM

Cc1ccccc1C(=O)Nc1ccc(C(=O)N2CCCC(O)c3cc(Cl)ccc32)c(C)c1 (stereo not drawn) [tolvaptan]
blockade of growth-modulating activity of [V^4Q^5]dDAVP [5]: completely abolished
